Calls of active or inactive are those of the source. The calls are words filed in the database; no cut-off is given here.
Legend:
Nucleic Acid [1] = experiment: Binding affinity to wild type HIV1 TAR RNA assessed as association constant at pH 6.8 by ethidium bromide displacement assay based Scatchard analysis method; format: nucleic-acid assay; details: Human immunodeficiency virus 1
How it was run: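 Ethidium bromide displacement: 5 μM EtBr with TAR RNA at 200 nM/strand (under 20% of EtBr bound) in 100 mM KCl, 10 mM SC, 0.5 mM EDTA, pH 6.8. Ligand added in concentrated aliquots, at most 4% v/v. Excitation 545 nm, emission 580–660 nm, intensity at 610 nm. Association constant obtained by Scatchard analysis of the titration data.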

Nucleic Acid [2] = experiment: Binding affinity to wild type HIV1 TAR RNA at pH 6.8 by ethidium bromide displacement assay; format: nucleic-acid assay, Human immunodeficiency virus 1
How it was run: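 TAR RNA (200 nM/strand) and EtBr (5 μM) in 100 mM KCl, 10 mM SC, 0.5 mM EDTA, pH 6.8, titrated with ligand aliquots (at most 4% v/v). Fluorescence excited at 545 nm and read at 610 nm. IC50 is the ligand concentration that displaces 50% of EtBr, taken from a sigmoidal fit of fraction displaced versus log ligand concentration.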

Nucleic Acid [3] = experiment: Binding affinity to HIV1 TAR RNA bulgeless tetraloop mutant assessed as association constant at pH 6.8 by ethidium bromide displacement assay based Scatchard analysis method; format: nucleic-acid assay; details: Human immunodeficiency virus 1
How it was run: (§1)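 Synthetic 2′-ACE-protected TAR RNA, deprotected, heated 98 °C 5 min, then ice-cooled 15 min. TAR RNA at 200 nM/strand with ethidium bromide 5 μM in 100 mM KCl, 10 mM SC, 0.5 mM EDTA, pH 6.8. Ligand added stepwise, ≤4% v/v. Excitation 545 nm, emission 580–660 nm, intensity at 610 nm normalized. IC50 from sigmoidal fit of fraction EtBr displaced vs log ligand; association constants from Scatchard analysis.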

Nucleic Acid [4] = experiment: Binding affinity to HIV1 TAR RNA bulgeless tetraloop mutant at pH 6.8 by ethidium bromide displacement assay; format: nucleic-acid assay, Human immunodeficiency virus 1; how it was run: as §1
Nucleic Acid [5] = experiment: Binding affinity to HIV1 TAR RNA tetraloop mutant at pH 6.8 by ethidium bromide displacement assay; format: nucleic-acid assay, Human immunodeficiency virus 1; how it was run: as §1
Nucleic Acid [6] = experiment: Binding affinity to HIV1 TAR RNA U3 bulge mutant at pH 6.8 by ethidium bromide displacement assay; format: nucleic-acid assay, Human immunodeficiency virus 1; how it was run: as §1
Nucleic Acid [7] = experiment: Binding affinity to HIV1 TAR RNA bulgeless mutant at pH 6.8 by ethidium bromide displacement assay; format: nucleic-acid assay, Human immunodeficiency virus 1; how it was run: as §1
Nucleic Acid [8] = experiment: Binding affinity to HIV1 TAR RNA bulgeless mutant assessed as association constant at pH 6.8 by ethidium bromide displacement assay based Scatchard analysis method; format: nucleic-acid assay; details: Human immunodeficiency virus 1; how it was run: as §1
Nucleic Acid [9] = experiment: Binding affinity to HIV1 TAR RNA tetraloop mutant assessed as association constant at pH 6.8 by ethidium bromide displacement assay based Scatchard analysis method; format: nucleic-acid assay; details: Human immunodeficiency virus 1; how it was run: as §1
Nucleic Acid [10] = experiment: Binding affinity to HIV1 TAR RNA U3 bulge mutant at assessed as association constant at pH 6.8 by ethidium bromide displacement assay based Scatchard analysis method; format: nucleic-acid assay; details: Human immunodeficiency virus 1; how it was run: as §1
Nucleic Acid [11] = experiment: Induction of conformational changes in wild type HIV1 TAR RNA assessed as increase in intensity in 265 nm region using 1 molar equivalents of compound at pH 6.8 by CD spectroscopy; format: nucleic-acid assay; details: Human immunodeficiency virus 1
Nucleic Acid [12] = experiment: Induction of conformational changes in wild type HIV1 TAR RNA assessed as changes in 210 to 220 nm region using 1 molar equivalents of compound at pH 6.8 by CD spectroscopy; format: nucleic-acid assay; details: Human immunodeficiency virus 1

## NC[C@@H]1O[C@H](O[C@H]2[C@@H](O)[C@H](O[C@@H]3[C@@H](O)[C@H](N)C[C@H](N)[C@H]3O[C@H]3O[C@H](CN)[C@@H](O)[C@H](O)[C@H]3N)O[C@@H]2Cn2cc(-c3ccc(-c4cn(C[C@H]5O[C@@H](O[C@@H]6[C@@H](O)[C@H](N)C[C@H](N)[C@H]6O[C@H]6O[C@H](CN)[C@@H](O)[C@H](O)[C@H]6N)[C@H](O)[C@@H]5O[C@H]5O[C@@H](CN)[C@@H](O)[C@H](O)[C@H]5N)nn4)cc3)nn2)[C@H](N)[C@@H](O)[C@@H]1O
Nucleic Acid [1]
  K: 1.5 ×10⁸ /M
Nucleic Acid [2]
  IC50: 150 nM

## C/C(CCc1cn(C[C@H]2O[C@@H](O[C@@H]3[C@@H](O)[C@H](N)C[C@H](N)[C@H]3O[C@H]3O[C@H](CN)[C@@H](O)[C@H](O)[C@H]3N)[C@H](O)[C@@H]2O[C@H]2O[C@@H](CN)[C@@H](O)[C@H](O)[C@H]2N)nn1)=C(/C)CCc1cn(C[C@H]2O[C@@H](O[C@@H]3[C@@H](O)[C@H](N)C[C@H](N)[C@H]3O[C@H]3O[C@H](CN)[C@@H](O)[C@H](O)[C@H]3N)[C@H](O)[C@@H]2O[C@H]2O[C@@H](CN)[C@@H](O)[C@H](O)[C@H]2N)nn1
Nucleic Acid [1]
  K: 1.1 ×10⁷ /M
Nucleic Acid [3]
  K: 2.8 ×10⁷ /M
Nucleic Acid [4]
  IC50: 162 nM
Nucleic Acid [2]
  IC50: 146 nM
Nucleic Acid [5]
  IC50: 210 nM
Nucleic Acid [6]
  IC50: 338 nM
Nucleic Acid [7]
  IC50: 142 nM
Nucleic Acid [8]
  K: 3.6 ×10⁷ /M
Nucleic Acid [9]
  K: 3.5 ×10⁶ /M
Nucleic Acid [10]
  K: 2.6 ×10⁶ /M

## NC[C@@H]1O[C@H](O[C@H]2[C@@H](O)[C@H](O[C@@H]3[C@@H](O)[C@H](N)C[C@H](N)[C@H]3O[C@H]3O[C@H](CN)[C@@H](O)[C@H](O)[C@H]3N)O[C@@H]2Cn2cc(-c3cccc(-c4cn(C[C@H]5O[C@@H](O[C@@H]6[C@@H](O)[C@H](N)C[C@H](N)[C@H]6O[C@H]6O[C@H](CN)[C@@H](O)[C@H](O)[C@H]6N)[C@H](O)[C@@H]5O[C@H]5O[C@@H](CN)[C@@H](O)[C@H](O)[C@H]5N)nn4)c3)nn2)[C@H](N)[C@@H](O)[C@@H]1O
Nucleic Acid [1]
  K: 1.4 ×10⁸ /M
Nucleic Acid [3]
  K: 6.9 ×10⁷ /M
Nucleic Acid [4]
  IC50: 142 nM
Nucleic Acid [2]
  IC50: 110 nM
Nucleic Acid [11]
  Activity: Active
Nucleic Acid [5]
  IC50: 180 nM
Nucleic Acid [6]
  IC50: 244 nM
Nucleic Acid [7]
  IC50: 130 nM
Nucleic Acid [12]
  Activity: Active
Nucleic Acid [8]
  K: 1 ×10⁸ /M
Nucleic Acid [9]
  K: 1.3 ×10⁷ /M

## NC[C@@H]1O[C@H](O[C@H]2[C@@H](O)[C@H](O[C@@H]3[C@@H](O)[C@H](N)C[C@H](N)[C@H]3O[C@H]3O[C@H](CN)[C@@H](O)[C@H](O)[C@H]3N)O[C@@H]2Cn2cc(COCCCCCCCCCCCCOCc3cn(C[C@H]4O[C@@H](O[C@@H]5[C@@H](O)[C@H](N)C[C@H](N)[C@H]5O[C@H]5O[C@H](CN)[C@@H](O)[C@H](O)[C@H]5N)[C@H](O)[C@@H]4O[C@H]4O[C@@H](CN)[C@@H](O)[C@H](O)[C@H]4N)nn3)nn2)[C@H](N)[C@@H](O)[C@@H]1O
Nucleic Acid [1]
  K: 2.5 ×10⁷ /M
Nucleic Acid [3]
  K: 2.7 ×10⁷ /M
Nucleic Acid [4]
  IC50: 158 nM
Nucleic Acid [2]
  IC50: 144 nM
Nucleic Acid [5]
  IC50: 300 nM
Nucleic Acid [6]
  IC50: 326 nM
Nucleic Acid [8]
  K: 4.4 ×10⁷ /M
Nucleic Acid [9]
  K: 2 ×10⁶ /M
Nucleic Acid [10]
  K: 1.5 ×10⁶ /M
